Rows were chosen to be rich in hits. Some 12% of all compounds tested hit in one or more screens of this group.
CHOP inhibitor – inhibitors of CHOP induction in ER stress response; CHO-K1 CHOP-promoter luciferase, tunicamycin-induced, 15-18 h; inhibition, % at 10 µM; 220,000 compounds, 3.8% hits; AID 2732;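 active = compounds that reduced the stress-induced luciferase reporter signal by more than about 70% of percent inhibition, limit read from the data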;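 note: 0% = tunicamycin plus vehicle and 100% = wells without tunicamycin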
MT stabilizer – stabilizes microtubules in HeLa cells | HeLa tubulin immunostaining HCS, 24 h; share of cells brighter than vehicle mean+2SD | % tubulin-high responders, % at 10 µM | 200,000 compounds, 0.83% hits | AID 2205;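 active = plate Z-score above 3 for both tubulin-high and condensed-nucleus cell shares, with cell loss under 80%, at 10 µM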;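 note: anti alpha tubulin signal scored within the nucleus-defined area of each cell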
Dynein cargo inh – dynein cargo transport inhibition. 3617.4 mouse cells, GR-EGFP nuclear translocation imaging; test concentration mostly 20 µM; stimulated with dexamethasone, 1 µM; hits give low values. z-score, hits read low. 220,000 compounds, 0.47% hits;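 active = plate z-score of nuclear minus cytoplasmic receptor signal below a set negative limit, without overly bright fluorescence or cell loss, cut at about -3.5 in these data, passing the limit was not always enough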;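 note: z-score of nuclear minus cytoplasmic ring GR-EGFP intensity difference per well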
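Also added: dexamethasone, 1.0 µM final. Medium: tet-free, stripped-serum medium. Detection: fixed, Hoechst-stained cells imaged at 10x for EGFP. Read-out: nuclear-to-cytoplasmic GR-EGFP distribution per well. Times: induction 48 h, compound 1 h, agonist 30 min.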
L major viab – Leishmania major promastigote growth inhibition. Leishmania major promastigotes, resazurin fluorescence viability. inhibition, % at 10 µM. 200,000 compounds, 9% hits. AID 1063; in the data active = inhibition above about 50%;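 note: promastigotes grown with compound for 44 hours at 28 °C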
bCat nuc transl – modulators of beta-catenin nuclear translocation; 190,000 compounds, 0.3% hits; AID 1665; nuclear translocation activity, % at 5 µM; HeLa beta-catenin nuclear translocation, immunofluorescence imaging;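 active = nuclear translocation activity above 50% at 5 µM, with a well cell count of 50 or more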;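 note: per-cell ratio of nuclear to cytoplasmic median beta-catenin stain intensity; plate controls were DMSO negative control for no effect and GSK-3 inhibitor IX positive control for full effect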
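Test system: human HeLa cells, native beta-catenin. Compound dosing: 5 µM primary single dose, 0.1% DMSO, 0.02–20 µM confirmation series. Incubation: compound exposure 24 h at 37°C. Detection: beta-catenin immunostaining with DAPI counterstain, 20x imaging, 6 fields/well. Read-out basis: Nuclear/cytoplasmic beta-catenin signal ratio, % activation.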
Autophagy mod – autophagy modulation, high-content screen; MEF GFP-LC3 puncta imaging; test concentration mostly 10 µM; calls only at 10 µM (by protocol); 190,000 compounds, 0.98% hits;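 active = percentage of spot-positive cells more than 3 SD above its plate mean, without a fluorescence outlier flag or 80% toxicity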;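 note: spot-positive cell cutoff set from DMSO-treated cells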
* marks the source's active call; other numbers are inactive results.

Screening Cn1c(=O)c2c(SCc3cccnc3)nc(C3CC3)nc2n(C)c1=O returned CHOP inhibitor 25, MT stabilizer 4, Dynein cargo inh -0.11, L major viab 53* and Autophagy mod inactive.
For C#CC1(NC(=O)NC(C)C)CCCCC1 the results were CHOP inhibitor -2, MT stabilizer 2, Dynein cargo inh 0.16, L major viab -6, bCat nuc transl 1 and Autophagy mod inactive.
Screening O=C(CC1CS(=O)(=O)CC1CC(=O)Oc1ccccc1F)Oc1ccccc1F (stereo unspecified) returned CHOP inhibitor 22, MT stabilizer 2, Dynein cargo inh 1.8, L major viab -4 and Autophagy mod inactive.
Screening CC(/C=N/NC(=O)CNc1n[nH]c(=O)[nH]c1=O)c1ccccc1 (stereo unspecified) returned CHOP inhibitor 9, Dynein cargo inh 0.93 and bCat nuc transl 0.
`O=C(Nc1cccc(Cl)c1)NC1CC2CCC(C1)N2Cc1cccs1` (stereo unspecified) gave CHOP inhibitor 11, MT stabilizer 4, Dynein cargo inh 0.059, L major viab 9, bCat nuc transl 0 and Autophagy mod inactive.
Screening CCCCNC(=O)CNC(=S)N(CCCN1CCOCC1)Cc1cccs1 returned CHOP inhibitor -9, MT stabilizer 3, Dynein cargo inh -0.22, L major viab -4, bCat nuc transl -2 and Autophagy mod inactive.
Screening O=[N+]([O-])c1cccc(S(=O)(=O)Nc2nc3ccccc3nc2Nc2cccc(S(=O)(=O)N3CCCCC3)c2)c1 returned CHOP inhibitor 82*, MT stabilizer 7, Dynein cargo inh 0.28, L major viab -5, bCat nuc transl 0 and Autophagy mod inactive.
For Cn1cccc1/C=C1\CC(C(C)(C)C)C/C(=C\c2cccn2C)C1=O (stereo unspecified) the results were CHOP inhibitor 31, MT stabilizer 1, Dynein cargo inh -0.82, L major viab 87*, bCat nuc transl -7 and Autophagy mod active.
`CN(C)c1ccc(C(O)P(=O)(OC2CCCCC2)OC2CCCCC2)cc1` (stereo unspecified) gave CHOP inhibitor 5, Dynein cargo inh 0.57 and bCat nuc transl 0.
For COCCCN1C(=O)/C(=C/c2ccc(CNS(=O)(=O)c3ccccc3)o2)C(C(=O)OC)=C1C the results were CHOP inhibitor 14, MT stabilizer 5, Dynein cargo inh -0.9, L major viab -2, bCat nuc transl 5 and Autophagy mod inactive.
For COc1ccc(C(=O)CSc2nc3nc(C)cc(C)c3c(=O)[nH]2)cc1OC the results were MT stabilizer 3, Dynein cargo inh -0.6, L major viab -3 and Autophagy mod inactive.
For COc1ccc(OC)c(/C=N/NC(=O)c2ccc3nc[nH]c3c2)c1 the results were CHOP inhibitor 2, Dynein cargo inh -0.89 and bCat nuc transl -5.
CCS(=O)(=O)N1Cc2ccccc2CC1C(=O)Nc1nc2ccc(C)cc2s1 (stereo unspecified) was read as CHOP inhibitor 64, MT stabilizer 6, Dynein cargo inh -0.82, L major viab 92*, bCat nuc transl 1 and Autophagy mod inactive.
O=C1CC(c2ccccc2Cl)=NN(c2ncnc3ccccc23)C1=O was read as CHOP inhibitor -14, MT stabilizer 4, Dynein cargo inh 0.47, L major viab 83*, bCat nuc transl -4 and Autophagy mod inactive.
Screening O=C(NCc1ccco1)c1cccc(NS(=O)(=O)c2ccccc2F)c1 returned CHOP inhibitor 20, MT stabilizer 3, Dynein cargo inh -0.55, L major viab -5, bCat nuc transl -2 and Autophagy mod inactive.
Screening CCOc1cc(/C=C2\SC(=O)N(c3ccc(O)cc3)C2=O)ccc1O returned CHOP inhibitor 22, Dynein cargo inh -0.24 and bCat nuc transl 1.
O=C(CSc1ccc(-c2ccccc2)nn1)c1cccs1 was read as CHOP inhibitor 39, MT stabilizer 3, Dynein cargo inh 1.5, L major viab 10, bCat nuc transl -4 and Autophagy mod active.
Screening Fc1ccc(-c2cc(C(F)(F)F)nc(NCc3cccs3)n2)cc1 returned CHOP inhibitor 72*, MT stabilizer 3, Dynein cargo inh 0.32, L major viab -6, bCat nuc transl 0 and Autophagy mod inactive.
Screening CCN(Cc1ccccc1)c1ccc(/C=C(\C#N)c2ccccn2)cc1 returned CHOP inhibitor -28, MT stabilizer 4, Dynein cargo inh -0.14, L major viab 1, bCat nuc transl -1 and Autophagy mod inactive.
O=C(c1ccc(CN2CCOCC2)cc1)N1CCN(Cc2ccccc2)CC1 was read as CHOP inhibitor 51, MT stabilizer 2, Dynein cargo inh -0.11, L major viab 76*, bCat nuc transl 2 and Autophagy mod inactive.
Screening CCCN(CCC)CCCNC(=O)c1cc2c(=O)n(C)c3ccccc3c2n1C returned CHOP inhibitor 36, MT stabilizer 2, Dynein cargo inh 0.79, L major viab 51*, bCat nuc transl 0 and Autophagy mod inactive.
`COC(=O)c1ccc(NC(=O)CN(Cc2ccc(Cl)cc2)S(C)(=O)=O)cc1` gave CHOP inhibitor 23, MT stabilizer 2, Dynein cargo inh 0.23, L major viab 100*, bCat nuc transl -10 and Autophagy mod inactive.
O=C(CSc1cccc2cccc(Cl)c12)NCc1cccs1 was read as CHOP inhibitor 44, MT stabilizer 2, Dynein cargo inh -0.34, L major viab 30 and Autophagy mod inactive.
Screening CN1/C(=C\C(=S)NC(=O)c2ccccc2Cl)C(C)(C)c2ccccc21 returned CHOP inhibitor 22, MT stabilizer 4, Dynein cargo inh 0.66, L major viab 45, bCat nuc transl 9 and Autophagy mod inactive.
`COc1ccccc1N(C)S(=O)(=O)c1ccc(C(=O)OCC(=O)N2CCC2)cc1` gave CHOP inhibitor -9, MT stabilizer 5, Dynein cargo inh 0.98, L major viab 83*, bCat nuc transl 3 and Autophagy mod inactive.
N#C/C(=C\N1CCN(Cc2ccc3c(c2)OCO3)CC1)c1nc2ccccc2s1 was read as CHOP inhibitor 31, MT stabilizer 6, Dynein cargo inh -1.3, L major viab 7, bCat nuc transl -5 and Autophagy mod active.
Screening COc1cc(C(=O)ON=C2C=C(C)C(=O)C(C)=C2)cc(OC)c1OC returned CHOP inhibitor -138, MT stabilizer 4, Dynein cargo inh 0.91, L major viab 89*, bCat nuc transl 0 and Autophagy mod inactive.
